# IDH1 mut inh = IDH1 R132H (human) inhibition. IDH1 R132H reductase, diaphorase/resazurin fluorescence, 60 min. actives 0.18% (n = 70,000). inhibition, % at 10 µM. O75874; in the data active = inhibition above about 34%; inconclusive = no clear call, values can overlap the other calls; inactive = below about 11%;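 note: 0% = DMSO and 100% = no enzyme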
# Target sequence (O75874 whole entry R132H): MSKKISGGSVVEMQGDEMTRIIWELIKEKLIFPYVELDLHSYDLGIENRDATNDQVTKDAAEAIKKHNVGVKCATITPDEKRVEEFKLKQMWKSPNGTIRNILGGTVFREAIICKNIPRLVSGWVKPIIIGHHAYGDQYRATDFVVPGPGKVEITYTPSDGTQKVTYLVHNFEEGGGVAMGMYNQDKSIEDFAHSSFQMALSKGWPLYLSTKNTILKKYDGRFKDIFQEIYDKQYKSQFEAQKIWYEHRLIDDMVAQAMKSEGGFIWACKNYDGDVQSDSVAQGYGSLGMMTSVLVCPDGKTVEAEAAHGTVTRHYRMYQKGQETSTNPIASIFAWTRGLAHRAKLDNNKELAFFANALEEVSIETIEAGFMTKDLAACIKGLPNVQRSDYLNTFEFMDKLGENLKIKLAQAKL
# GASC1 inh = blocks human GASC-1 (KDM4C) demethylase activity | Q9H3R0 | AID 720574 | actives 0.15% (n = 96,000) | GST-KDM4C 2-372, H3K9me3 peptide, LANCE TR-FRET | inhibition, % at 12.5 µM;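 active = mean replicate inhibition above about 25%, with at least 55% of replicates also reaching it, limit read from the data, passing the limit was not always enough; inconclusive = only one of those two conditions met; inactive = neither condition met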
#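 Assay system: GST-GASC-1 enzyme fragment 2-372 | Amount: 10 nM enzyme | Medium: HEPES buffer, pH 7.5, plus ascorbate | Reagent: H3K9me3 peptide substrate, Fe(II), 2-oxoglutarate | Doses: Single-point compound screen | Incubation: 30 min demethylation and 1 h detection at room temperature | Measured by: LANCE TR-FRET, excitation 340 nm, emissions 618 and 671 nm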
# T cruzi growth-1 = inhibitors of T. cruzi proliferation | AID 624255 | inhibition, % at 8.34 µM | T. cruzi beta-gal in NIH3T3, GalScreen luminescence, 90 h | actives 5.9% (n = 77,000);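 active = mean inhibition above about 93%, with at least 55% of replicates each passing it, limit read from the data, passing the limit was not always enough; inconclusive = only one of those two conditions holds; inactive = neither condition holds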
# T cruzi growth-2 = Trypanosoma cruzi proliferation inhibition; AID 651739; actives 72% (n = 5,600); inhibition, % at 8.35 µM; T. cruzi beta-gal in NIH3T3, GalScreen luminescence, 90 h; shares compounds with T cruzi growth-1;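 active = mean replicate inhibition above about 95% and at least 55% of replicates individually reaching it, limit read from the data; inconclusive = only one of the two criteria is met; inactive = neither criterion is met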
# T cruzi growth-3 = inhibitors of T. cruzi proliferation | shares compounds with T cruzi growth-1 | T. cruzi beta-gal in NIH3T3, GalScreen luminescence, 90 h | inhibition, % at 2.09 µM | actives 21% (n = 5,600) | AID 651740;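 active = mean inhibition above about 95%, with at least 55% of replicates also reaching it, limit read from the data; inconclusive = meets just one of the two conditions; inactive = meets neither condition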;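 note: plate controls were neutral control median for no effect and positive control median for full effect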
# 3T3 cytotox = kills mouse NIH/3T3 fibroblasts. shares compounds with T cruzi growth-1. NIH/3T3 viability, CellTiter-Glo ATP luminescence, 90 h. cytotoxicity (signal decrease), % at 8.35 µM. actives 14% (n = 5,600);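 active = mean signal decrease across replicates above about 35% based on untreated-well scatter, with enough replicates individually passing, limit read from the data; inconclusive = no rule stated though some were filed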;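 note: 0% = median of neutral control wells and 100% = median of positive control wells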
# 3T3 cytotox 2 = cytotoxicity in mouse NIH/3T3 fibroblasts; AID 651744; NIH/3T3 viability, CellTiter-Glo ATP luminescence, 90 h; shares compounds with T cruzi growth-1; inhibition, % at 24.9 µM; actives 56% (n = 5,600);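 active = mean loss of cell viability signal at or above a set limit, and enough replicates individually reaching it; inconclusive = meets only the mean limit or only the replicate share; inactive = meets neither condition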;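 note: 0% = median of neutral control wells and 100% = median of positive control wells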
# Active calls of the source: *; ? = inconclusive; · = no result shown; ! = not active in a repeat. This is one part of a sample in which hits are shown more often than they occur.
SMILES,IDH1 mut inh,GASC1 inh,T cruzi growth-1,T cruzi growth-2,T cruzi growth-3,3T3 cytotox,3T3 cytotox 2
C[C@@H]1CCCCO[C@H](CN(C)C(=O)Nc2ccc(C(F)(F)F)cc2)[C@H](C)CN([C@H](C)CO)C(=O)c2cc(NC(=O)CCC(F)(F)F)ccc2O1,-1,-2,107*,106*,105*,-11,19
O=C(C1CCC1)N1CCCCN2[C@H](C1)[C@H](c1ccc(C#CC3(O)CCCC3)cc1)[C@@H]2CO,·,0,73,·,·,·,·
Cc1ccc(S(=O)(=O)Nc2ccc3c(c2)C(=O)N([C@@H](C)CO)C[C@@H](C)[C@@H](CN(C)S(=O)(=O)c2ccccc2)OCCCC[C@@H](C)O3)cc1,0,1,108*,110*,79,-6,7
CCCNC(=O)N1[C@H](CO)[C@H](c2ccccc2)[C@@H]1C#N,0,-1,21,·,·,·,·
C[C@@H]1CN([C@@H](C)CO)C(=O)CCCn2cc(nn2)CO[C@H]1CN(C)C(=O)C1CC1,3,0,?,48,11,11,15
Cc1cccc(S(=O)(=O)N2CCCCN3[C@H](CO)[C@@H](c4ccc(C#C[C@H](C)O)cc4)[C@H]3C2)c1,·,0,?,80,25,9,33*
COc1ccccc1-c1ccc2c(c1)O[C@H](CN(C)S(=O)(=O)c1ccc(F)cc1)[C@H](C)CN([C@@H](C)CO)S2(=O)=O,2,-1,99*,95*,85,21,47*
COCC(=O)N1CCCCN2[C@H](CO)[C@@H](c3ccc(C#Cc4ccccc4)cc3)[C@H]2C1,·,0,36,·,·,·,·
C[C@H]1CCCCO[C@H](CN(C)Cc2ccc3c(c2)OCO3)[C@@H](C)CN([C@@H](C)CO)C(=O)c2cc(NS(=O)(=O)c3ccc(Cl)cc3)ccc2O1,0,0,?,101*,68,12,104*
COc1ccc(S(=O)(=O)N2CCCCN3[C@H](CO)[C@H](c4ccc(C#CC(C)C)cc4)[C@H]3C2)cc1,·,0,102*,105*,98*,72*,73*
CN1CCN(C(=O)[C@@H]2[C@@H](CO)[C@@H]3Cn4c(cccc4=O)[C@H]2N3Cc2ccncc2)CC1,·,0,169*,2,16,-16,-5
COc1ccc(S(=O)(=O)Nc2ccc3c(c2)C(=O)N([C@@H](C)CO)C[C@@H](C)[C@@H](CN(C)S(=O)(=O)c2ccc(OC)cc2)OCCCC[C@H](C)O3)cc1,-1,0,63,·,·,·,·
CCCC#Cc1ccc([C@H]2[C@@H](CO)N(C(=O)C3CCCC3)[C@H]2C#N)cc1,·,-3,105*,116*,11,-4,28*
CCOC(=O)c1c(NC(=O)COc2ccccc2Cl)sc2c1CCCC2,0,·,·,·,·,·,·
COc1ccc(S(=O)(=O)N2CCCC(C(=O)Nc3ccc4c(c3)OCCO4)C2)cc1Cl (centres undefined),0,·,·,·,·,·,·
C[C@H]1CN([C@@H](C)CO)C(=O)c2cc(NC(=O)C3CCCCC3)ccc2O[C@@H]1CN(C)Cc1ccc(C(F)(F)F)cc1,0,0,92*,92,38,-3,22
CC(Oc1cccc(NC(=O)c2cccc([N+](=O)[O-])c2)c1)C(=O)c1cccc(Cl)c1 (centres undefined),1,·,·,·,·,·,·
C[C@@H](O)C#Cc1ccc([C@H]2[C@H](CO)N3CCCCN(S(=O)(=O)c4ccccc4)C[C@@H]23)cc1,·,2,105*,71,-3,2,5
C[C@H]1CN([C@@H](C)CO)S(=O)(=O)c2ccc(/C=C/c3ccccc3)cc2O[C@H]1CN(C)C(=O)NC1CCCCC1,-2,12,128*,101*,89,-1,49*
C[C@@H]1CCCCO[C@H](CN(C)Cc2ccccc2)[C@@H](C)CN([C@H](C)CO)C(=O)c2cc(NC(=O)NC3CCCCC3)ccc2O1,0,0,0,·,·,·,·
O=C(Nc1ccc(F)cc1)N1CCCCN2[C@@H](CO)[C@H](c3ccc(C#Cc4ccccn4)cc3)[C@@H]2C1,·,-2,123*,107*,75,-14,6
CCc1csc(N2[C@@H](C#N)[C@@H](c3ccc(C#Cc4ccc(F)cc4)cc3)[C@@H]2CO)n1,·,-4,94,·,·,·,·
CCN(CC(=O)Nc1ccc(I)cc1)S(=O)(=O)c1ccc(Cl)cc1,0,·,·,·,·,·,·
C[C@H](CO)N1C[C@H](C)[C@H](CN(C)Cc2ccccn2)Oc2ncc(C#CCC3CCCC3)cc2C1=O,2,6,65,·,·,·,·
Cc1cc(Br)c(NC(=O)CSc2nnc(N)s2)cc1C,0,·,·,·,·,·,·
SMILES,IDH1 mut inh,GASC1 inh,T cruzi growth-1,T cruzi growth-2,T cruzi growth-3,3T3 cytotox,3T3 cytotox 2
COc1cc([N+](=O)[O-])ccc1NC(=O)CS(=O)(=O)Cc1ccccc1,0,·,·,·,·,·,·
COc1cc(C(C)/C=C(/C)CC(=O)O)oc(=O)c1C (centres undefined),0,·,·,·,·,·,·
C[C@H](CO)N1C[C@H](C)[C@@H](CN(C)CC2CCCCC2)Oc2ccc(NS(=O)(=O)c3ccc(Cl)cc3)cc2CC1=O,0,0,94,·,·,·,·
CC(=O)N(C)C[C@@H]1Oc2cc(C#CC3CCCCC3)ccc2S(=O)(=O)N([C@H](C)CO)C[C@H]1C,·,-3,?,108*,93,32,64*
C[C@@H]1CN([C@@H](C)CO)S(=O)(=O)c2ccc(C3=CCCCC3)cc2O[C@H]1CN(C)C(=O)Cc1ccccc1,0,-3,?,105*,41,53*,52*
C[C@H](CO)N1C[C@H](C)[C@H](CN(C)C(=O)c2ccccc2)Oc2cc(C3=CCCCC3)ccc2S1(=O)=O,0,2,103*,101*,69,30,64*
CC1OC(OC(=O)C2=CC3(O)CC(C)(C)CC34C(C)CCC24)C(O)C(O)C1O (centres undefined),0,·,·,·,·,·,·
COc1cc(C)c(S(=O)(=O)NCCc2c(C)[nH]c3ccccc23)cc1C,-1,·,·,·,·,·,·
COC(=O)c1c(NC(=O)COc2cccc(Cl)c2)sc2c1CCC2,2,·,·,·,·,·,·
Cc1cc(C)c(C)c(Oc2coc3cc(OCC(=O)Nc4ccccc4F)ccc3c2=O)c1,0,·,·,·,·,·,·
Cc1ccc(-c2ccc3c(c2)O[C@H](CN(C)C(=O)Nc2ccccc2)[C@H](C)CN([C@@H](C)CO)S3(=O)=O)cc1,-1,10,·,·,·,·,·
CCC(Sc1nnnn1-c1ccccc1)C(=O)Nc1ccc([N+](=O)[O-])cc1 (centres undefined),0,·,·,·,·,·,·
